The source made the active and inactive calls. The calls are words filed in the database; no cut-off is given here.
Assays:
[1] = system: Staphylococcus aureus; assay: Antibacterial activity against methicillin-resistant Staphylococcus aureus ATCC BAA 1707 at 50 uM treated with 111 days old solution of test compound for 10 mins relative to control; format: functional
Procedure, shortened: (§1)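 Compound was prepared at 50 μM in LB and stored on the shelf for 18 days or 111 days. Exponentially growing MRSA 1707 (overnight culture diluted 1:1000 in LB) was exposed to the stored solution for 10 min at 37 °C with 250 rpm shaking. Aliquots were serially diluted, plated on LB agar and incubated overnight at 37 °C. CFU/mL were compared with vehicle control.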

[2] = Cytotoxicity against human HEK293 cells after 48 hrs by MTT assay; format: cell-based
Procedure, shortened: (§2)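 HEK 293 cells, 10^4 per well, in DMEM with 10% FBS and penicillin/streptomycin, were left overnight at 37 °C under 5% CO2. MTT was added for 3 h and dissolved in DMSO, then OD570 was read. Six replicates per treatment; percent kill = (1 – test OD570/untreated OD570) × 100%; CC50 taken as the half-maximal toxic concentration.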

[3] = system: Staphylococcus aureus; assay: Bactericidal activity against methicillin-resistant Staphylococcus aureus ATCC BAA 1707 at 50 uM after 3 mins by time-kill kinetic assay relative to control; format: functional
Procedure, shortened: (§3)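 Overnight culture diluted 1:1000 into LB containing compound at the set concentration or DMSO vehicle alone, then shaken at 250 rpm at 37 °C. At 1, 3, 5 and 10 min, aliquots were serially diluted and plated on LB 1.5% agar and incubated overnight at 37 °C. CFU/mL were taken from plates with 30–300 colonies and compared with vehicle control. Three replicates came from separate colonies.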

[4] = system: Staphylococcus aureus; assay: (§4) Bactericidal activity against methicillin-resistant Staphylococcus aureus ATCC BAA 1707 assessed as as reduction in bacterial load by measuring reduction in colony forming units at 50 uM preincubated for 5 to 10 min followed by subculturing and further incubated for over night by time-kill kinetic assay; format: functional; procedure, shortened: as §3
[5] = system: HEK293; assay: Cytotoxicity against human HEK293 cells assessed as reduction in viability at 25 uM after 48 hrs by MTT assay relative to control; format: cell-based; conditions: hek293, 48 h; procedure, shortened: as §2
[6] = system: Staphylococcus aureus; assay: Bactericidal activity against methicillin-resistant Staphylococcus aureus ATCC BAA 1707 assessed as as reduction in bacterial load by measuring reduction in colony forming units at 50 uM preincubated for 1 min followed by subculturing and further incubated for over night by time-kill kinetic assay; format: functional; procedure, shortened: as §3
[7] = system: Staphylococcus aureus; assay: Bactericidal activity against methicillin-resistant Staphylococcus aureus ATCC BAA 1707 at 50 uM after 1 min by time-kill kinetic assay relative to control; format: functional; procedure, shortened: as §3
[8] = system: Staphylococcus aureus; assay: Antibacterial activity against methicillin-resistant Staphylococcus aureus ATCC BAA 1707 at 50 uM treated with 18 days old solution of test compound for 10 mins relative to control; format: functional; procedure, shortened: as §1
[9] = system: Staphylococcus aureus; assay: as §4, with “Antibacterial activity” for “Bactericidal activity”, “uM treated with 18 days old solution of test compound” for “uM preincubated”, “for” for “for 5 to”, “10 mins” for “10 min”; format: functional; procedure, shortened: as §1
[10] = system: Staphylococcus aureus; assay: Bactericidal activity against methicillin-resistant Staphylococcus aureus ATCC BAA 1707 assessed as as reduction in bacterial load by measuring reduction in colony forming units at 50 uM preincubated for 3 min followed by subculturing and further incubated for over night by time-kill kinetic assay; format: functional; procedure, shortened: as §3
[11] = system: Staphylococcus aureus; assay: as §4, with “Antibacterial activity” for “Bactericidal activity”, “uM treated with 111 days old solution of test compound” for “uM preincubated”, “for” for “for 5 to”, “10 mins” for “10 min”; format: functional, organism-based; procedure, shortened: as §1
[12] = system: Staphylococcus aureus; assay: Bactericidal activity against methicillin-resistant Staphylococcus aureus ATCC BAA 1707 at 50 uM after 5 to 10 mins by time-kill kinetic assay relative to control; format: functional; procedure, shortened: as §3
[13] = system: Staphylococcus aureus; assay: Bactericidal activity against methicillin-resistant Staphylococcus aureus ATCC BAA 1707 at 5 uM after 10 mins by time-kill kinetic assay relative to control; format: functional; procedure, shortened: as §3
[14] = system: Cryptococcus neoformans; assay: Fungicidal activity against Cryptococcus neoformans ATCC 66031 assessed as as reduction in bacterial load by measuring reduction in colony forming units at 50 uM preincubated for 5 to 10 min followed by subculturing and further incubated for 1 or 2 days by time-kill kinetic assay; format: functional
Procedure, shortened: (§5)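 C. neoformans ATCC 66031 was streaked on YPD agar for two days at 37 °C, and single colonies were grown overnight in YPD at 37 °C, 250 rpm. Overnight cultures were diluted in fresh YPD with compound in DMSO at 50 μM final, or DMSO alone, and kept at 37 °C, 250 rpm. Aliquots were diluted and plated on YPD agar, and colonies counted after 1–2 days at 37 °C. Triplicate; CFU per mL.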

[15] = system: Staphylococcus aureus; assay: Bactericidal activity against methicillin-resistant Staphylococcus aureus ATCC BAA 1707 at 20 uM after 10 mins by time-kill kinetic assay relative to control; format: functional; procedure, shortened: as §3
[16] = system: Klebsiella pneumoniae; assay: Antibacterial activity against Klebsiella pneumoniae ATCC 13883 after 16 to 18 hrs by CLSI protocol based broth microdilution assay; format: functional
[17] = system: Enterococcus faecium; assay: Antibacterial activity against vancomycin-resistant Enterococcus faecium ATCC 700221 after 16 to 18 hrs by CLSI protocol based broth microdilution assay; format: functional
[18] = system: Staphylococcus aureus; assay: Bactericidal activity against methicillin-resistant Staphylococcus aureus ATCC BAA 1707 assessed as as reduction in bacterial load by measuring reduction in colony forming units at 20 uM preincubated for 5 min followed by subculturing and further incubated for over night by time-kill kinetic assay; format: functional; procedure, shortened: as §3
[19] = system: Staphylococcus epidermidis; assay: Antibacterial activity against methicillin-resistant Staphylococcus epidermidis ATCC 35984 after 16 to 18 hrs by CLSI protocol based broth microdilution assay; format: functional
[20] = system: Staphylococcus aureus; assay: Bactericidal activity against methicillin-resistant Staphylococcus aureus ATCC BAA 1707 at 20 uM after 5 mins by time-kill kinetic assay relative to control; format: functional; procedure, shortened: as §3
[21] = system: Staphylococcus aureus; assay: Bactericidal activity against methicillin-resistant Staphylococcus aureus ATCC BAA 1707 assessed as as reduction in bacterial load by measuring reduction in colony forming units at 5 uM preincubated for 10 min followed by subculturing and further incubated for over night by time-kill kinetic assay; format: functional; procedure, shortened: as §3
[22] = system: Staphylococcus aureus; assay: Bactericidal activity against methicillin-resistant Staphylococcus aureus ATCC BAA 1707 assessed as as reduction in bacterial load by measuring reduction in colony forming units at 20 uM preincubated for 10min followed by subculturing and further incubated for over night by time-kill kinetic assay; format: functional; procedure, shortened: as §3
[23] = system: Acinetobacter baumannii; assay: Bactericidal activity against multidrug-resistant Acinetobacter baumannii ATCC 1794 at 50 uM after 5 mins by time-kill kinetic assay relative to control; format: functional; procedure, shortened: as §3
[24] = system: Enterococcus faecium; assay: Bactericidal activity vancomycin-resistant Enterococcus faecium ATCC 700221 assessed as as reduction in bacterial load by measuring reduction in colony forming units at 50 uM preincubated for 5 to 10 min followed by subculturing and further incubated for over night by time-kill kinetic assay; format: functional; procedure, shortened: as §3
[25] = system: Acinetobacter baumannii; assay: Bactericidal activity against multidrug-resistant Acinetobacter baumannii ATCC 1794 at 50 uM after 10 mins by time-kill kinetic assay relative to control; format: functional; procedure, shortened: as §3
[26] = system: Staphylococcus epidermidis; assay: Bactericidal activity against methicillin-resistant Staphylococcus epidermidis ATCC 35984 at 50 uM after 5 to 10 mins by time-kill kinetic assay relative to control; format: functional; procedure, shortened: as §3
[27] = system: Acinetobacter baumannii; assay: Bactericidal activity against multidrug-resistant Acinetobacter baumannii ATCC 1794 assessed as as reduction in bacterial load by measuring reduction in colony forming units at 50 uM preincubated for 5 min followed by subculturing and further incubated for over night by time-kill kinetic assay; format: functional; procedure, shortened: as §3
[28] = system: Staphylococcus aureus; assay: Bactericidal activity against methicillin-resistant Staphylococcus aureus ATCC BAA 1707 assessed as as reduction in bacterial load by measuring reduction in colony forming units at 5 uM preincubated for 5 min followed by subculturing and further incubated for over night by time-kill kinetic assay; format: functional; procedure, shortened: as §3
[29] = system: Acinetobacter baumannii; assay: Bactericidal activity against multidrug-resistant Acinetobacter baumannii ATCC 1794 assessed as as reduction in bacterial load by measuring reduction in colony forming units at 50 uM preincubated for 10 min followed by subculturing and further incubated for over night by time-kill kinetic assay; format: functional; procedure, shortened: as §3
[30] = system: Escherichia coli; assay: Antibacterial activity against Escherichia coli clinical isolate UAEC-1 after 16 to 18 hrs by CLSI protocol based broth microdilution assay; format: functional
[31] = system: Enterococcus faecium; assay: Bactericidal activity vancomycin-resistant Enterococcus faecium ATCC 700221 at 50 uM after 5 to 10 mins by time-kill kinetic assay relative to control; format: functional; procedure, shortened: as §3
[32] = system: Acinetobacter baumannii; assay: Antibacterial activity against multidrug-resistant Acinetobacter baumannii ATCC 1794 after 16 to 18 hrs by CLSI protocol based broth microdilution assay; format: functional
[33] = system: Cryptococcus neoformans; assay: Fungicidal activity against Cryptococcus neoformans ATCC 66031 at 50 uM after 5 to 10 mins by time-kill kinetic assay relative to control; format: functional; procedure, shortened: as §5
[34] = system: Staphylococcus aureus; assay: Antibacterial activity against methicillin-resistant Staphylococcus aureus ATCC BAA 1707 after 16 to 18 hrs by CLSI protocol based broth microdilution assay; format: functional
[35] = system: Staphylococcus epidermidis; assay: as §4, with “epidermidis” for “aureus”, “35984” for “BAA 1707”; format: functional; procedure, shortened: as §3

CCCCCCCCCCCCCCCC[N+](C)(C)Cc1ccccc1.[Cl-] [CETALKONIUM CHLORIDE]
Activity [1]: >99%
CC50 at 48 h [2]: 6840 nM
Activity [3]: 99.99%
Activity [4]: >6 log10CFU/ml
Activity [5]: 100%
Activity [6]: 4 log10CFU/ml
Activity [7]: 99.99%
Activity [8]: >99%
Activity [9]: >3 log10CFU/ml
Activity [10]: 4 log10CFU/ml
Activity [11]: Active
Activity [12]: 100%

CCCCCCCCCCCCCCCC[n+]1ccn(Cc2ccccc2)c1C.[I-]
CC50 at 48 h [2]: 2410 nM
Activity [5]: 100%

CCCCCCCCCCCCCCCCn1cc[n+](-c2ccccc2)c1C
Activity [1]: >99%
Activity [13]: 90%
CC50 at 48 h [2]: < 1560 nM
Activity [3]: 99.99%
Activity [14]: 7 log10CFU/ml
Activity [15]: 99.99%
Activity [4]: >6 log10CFU/ml
Activity [5]: 100%
MIC [16]: 6.25 µM
MIC [17]: 3.13 µM
Activity [18]: 3 log10CFU/ml
Activity [6]: 4 log10CFU/ml
Activity [7]: 99.99%
Activity [8]: >99%
MIC [19]: 1.17 µM
Activity [20]: 99.9%
Activity [21]: 1 log10CFU/ml
Activity [22]: 4 log10CFU/ml
Activity [23]: 99.9%
Activity [24]: 6 log10CFU/ml
Activity [9]: >3 log10CFU/ml
Activity [25]: >99.9999%
Activity [26]: 99.9999%
Activity [27]: 3 log10CFU/ml
Activity [28]: <1 log10CFU/ml
Activity [29]: >6 log10CFU/ml
MIC [30]: 6.25 µM
Activity [31]: 99.9999%
Activity [10]: 4 log10CFU/ml
MIC [32]: 12.5 µM
Activity [33]: 100%
Activity [11]: Active
MIC [34]: 1.56 µM
Activity [12]: 100%
Activity [35]: 6 log10CFU/ml
